Measurements reported in ChEMBL document CHEMBL1154009, “Identification, synthesis and SAR of amino substituted pyrido[3,2b]pyrazinones as potent and selective PDE5 inhibitors” (Bioorg Med Chem Lett, 2009).

Assays:
[1] = target: cGMP-specific 3',5'-cyclic phosphodiesterase (Homo sapiens, UniProt O76074); experiment: Inhibition of PDE5
[2] = Inhibition of PDE6
[3] = Inhibition of PDE11
[4] = Selectivity ratio of IC50 for PDE6 to IC50 for PDE5
[5] = Selectivity ratio of IC50 for PDE11 to IC50 for PDE5
[6] = Half life in Sprague-Dawley rat at 2 mg/kg, po and 2mg/kg, iv; format: ADME, organism-based; set-up: dose 2 mg/kg, route oral; conditions: in vivo
Outline: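 Sprague Dawley rats (n = 3) dosed IV at 2 mpk in 70% PEG400/20% 0.05 M citrate buffer/10% ethanol, pH 5.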

[7] = Aqueous solubility at pH 7.4; format: physicochemical; conditions: aqueous medium

IC50 [1] [nM] | IC50 [2] [nM] | IC50 [3] [nM] | Ratio IC50 [4] | Ratio IC50 [5] | half-life [6] [h] | solubility [7] [µM] | SMILES
0.3 | 72 | 7.7 | – | – | – | – | COc1ccc(-c2ccc3nc(NCC(=O)N(C)C)c(=O)n(CC4CCCCC4)c3n2)cn1
4.6 | 240 | 405 | > 100 | – | – | – | O=c1c(NCCN2CCOCC2)nc2ccc(-c3ccc(F)cc3)nc2n1CC1CCCCC1
2.9 | 112 | 79.2 | – | – | – | – | O=c1c(NCC2CCOCC2)nc2ccc(-c3ccc(O)nc3)nc2n1CC1CCCCC1
14.5 | 1190 | 1210 | > 100 | > 600 | – | – | CCCOCCn1c(=O)c(NCC(=O)N(C)C)nc2ccc(-c3ccc(OC)nc3)nc21
1.3 | 10.1 | 345 | – | 100 | – | – | COc1ccc(Cn2c(=O)c(NCCN3CCOCC3)nc3ccc(-c4ccc(F)cc4)nc32)cc1
534 | – | – | – | – | – | – | CCCOCCn1c(=O)c(NCCN2CCOCC2)nc2ccc(-c3ccc(=O)[nH]c3)nc21
33.9 | 1170 | > 2000 | – | – | – | – | CCCOCCn1c(=O)c(NCC2CCOCC2)nc2ccc(-c3ccncc3)nc21
0.9 | 33.5 | 36.5 | – | – | – | – | O=c1c(NCC2CCOCC2)nc2ccc(-c3ccncc3)nc2n1CC1CCCCC1
25 | 150 | 41 | – | – | – | – | COc1ccc(Cn2c(=O)ccc3ccc(-c4ccncc4)cc32)cc1
3 | 459 | 324 | > 100 | – | – | – | O=c1c(NCC2CCOCC2)nc2ccc(-c3ccc(F)cc3)nc2n1CC1CCCCC1
51 | 6 | – | – | – | – | – | CCCn1ccc(=O)c2c(N)nc(-c3ccccc3)cc21
0.3 | 32 | 8.1 | – | – | – | – | COc1ccc(-c2ccc3nc(NCC4CCOCC4)c(=O)n(CC4CCCCC4)c3n2)cn1
149 | – | – | – | – | – | – | CCOCCn1c(=O)c(NCC2CCOCC2)nc2ccc(-c3ccc(F)cc3)nc21
43 | 1160 | > 2000 | – | – | – | – | CCCCCN1C(=O)CN(C)c2ncc(-c3ccc(F)c(F)c3)cc21
26.7 | > 2000 | > 2000 | – | – | – | – | CCCOCCn1c(=O)c(NCCN2CCOCC2)nc2ccc(-c3cnc(OC)nc3)nc21
2.4 | 317 | 1540 | > 100 | > 600 | 3 | – | CCCOCCn1c(=O)c(NCCN2CCOCC2)nc2ccc(-c3ccc(OC)nc3)nc21
0.4 | 25.2 | 5.9 | – | – | – | < 3 | COc1ccc(-c2ccc3nc(NCCN4CCOCC4)c(=O)n(CC4CCCCC4)c3n2)cn1

IC50 [1] [nM] | IC50 [2] [nM] | IC50 [3] [nM] | Ratio IC50 [4] | Ratio IC50 [5] | half-life [6] [h] | solubility [7] [µM] | SMILES
3.5 | > 2000 | 90.9 | – | – | – | – | CN(C)C(=O)CNc1nc2ccc(-c3ccc(F)cc3)nc2n(CC2CCCCC2)c1=O
20.3 | 920 | 970 | – | – | – | – | O=c1c(NCC2CCOCC2)nc2ccc(-c3ccc(F)cc3)nc2n1Cc1ccccn1
22.4 | > 2000 | > 2000 | – | – | – | – | CCCOCCn1c(=O)c(NCC2CCOCC2)nc2ccc(-c3ccc(F)cc3)nc21
2.3 | 350 | 1230 | > 100 | > 600 | – | – | CCCOCCn1c(=O)c(NCC2CCOCC2)nc2ccc(-c3ccc(OC)nc3)nc21
2 | 11.6 | 482 | – | 100 | – | – | COc1ccc(Cn2c(=O)c(NCCN3CCOCC3)nc3ccc(-c4ccc(F)c(F)c4)nc32)cc1
36.5 | 1980 | > 2000 | – | – | – | – | CCCOCCn1c(=O)c(NCCN2CCOCC2)nc2ccc(-c3c(C)noc3C)nc21
224 | – | – | – | – | – | – | CC(C)Cn1c(=O)c(NCC2CCOCC2)nc2ccc(-c3ccc(F)cc3)nc21
33.3 | 1850 | > 2000 | – | – | – | – | CCCOCCn1c(=O)c(NCCN2CCOCC2)nc2ccc(-c3ccc(F)cc3)nc21
1 | 41.6 | 286 | – | – | – | – | Cc1noc(C)c1-c1ccc2nc(NCCN3CCOCC3)c(=O)n(CC3CCCCC3)c2n1
52.5 | 979 | 1660 | – | – | – | – | CC(C)OCCn1c(=O)c(NCCN2CCOCC2)nc2ccc(-c3ccc(F)c(F)c3)nc21
28.5 | 114 | 145 | – | – | – | – | Nc1nc2ccc(-c3ccc(F)cc3)nc2n(CC2CCCCC2)c1=O
13.4 | 871 | 558 | – | – | – | – | O=c1c(NCc2cccnc2)nc2ccc(-c3ccc(F)cc3)nc2n1CC1CCCCC1
2.5 | 375 | 474 | – | – | – | – | O=c1c(NCC2CCOCC2)nc2ccc(-c3ccc(F)cc3)nc2n1Cc1cccnc1
2.7 | 910 | 390 | – | – | – | – | O=c1c(NCC2CCOCC2)nc2ccc(-c3ccc(F)cc3)nc2n1Cc1cc(F)cc(F)c1
1.6 | 195 | 213 | > 100 | – | – | – | O=c1c(NCCN2CCOCC2)nc2ccc(-c3ccc(F)c(F)c3)nc2n1CC1CCCCC1
0.3 | 36.3 | 8.2 | – | – | – | – | COc1ncc(-c2ccc3nc(NCC4CCOCC4)c(=O)n(CC4CCCCC4)c3n2)cn1
